ChEMBL document CHEMBL5096187, “Efficient Synthesis and Bioevaluation of Novel Dual Tubulin/Histone Deacetylase 3 Inhibitors as Potential Anticancer Agents” (J Med Chem, 2021)

Experiments:
[1] = test system: A549; test: Antiproliferative activity against human A549 cells assessed as inhibition of cell viability measured for 48 hrs by microplate reader based CCK-8 assay; assay type: functional; conditions: A549, 48 h
[2] = Hepatotoxicity in C57BL/6 mouse assessed as effect on ALT level in serum; assay type: toxicity
[3] = test system: B16-F10; test: Antimigratory activity against mouse […] cells assessed as reduction in wound closure measured up to 24 hrs by scratch wound healing assay; assay type: functional, cell-based; conditions: dose 25-100 nM, DDE = dose-dependent effect
Summary of the method: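 B16-F10 cells seeded overnight; confluent monolayers scratched with a pipette tip and rinsed twice with medium to clear debris. Cells treated with compound for 24 h against a DMSO control. Phase-contrast images taken at 0 and 24 h. Migration distance into the wound, or scratch length, measured by hand. n = 3.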

[4] = test system: B16-F10; test: Induction of cell cycle arrest in mouse B16-F10 cells assessed as accumulation of cells in G2/M phase at 100 nM measured after 48 hrs by PI/RNaseA staining based flow cytometry analysis (Rvb= 5.76%); assay type: functional
[5] = test system: B16-F10; test: Induction of apoptosis in mouse B16-F10 cells assessed as necrotic cells at 100 nM incubated for 48 hrs by Annexin V-FITC/PI analysis (reference value: 0.012 %); assay type: functional
[6] = test system: B16-F10; test: Inhibition of cell migration in mouse B16-F10 cells assessed as reduction in wound area ratio measured at 50 nM incubated for 24 hrs by wound healing assay; assay type: functional; design: scale not given: the % may be the effect or the level left
Summary of the method: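 Confluent B16-F10 monolayers, seeded overnight, were scratched with a pipette tip and washed to remove debris. Cells were then treated, and phase-contrast images were taken at 0 and 24 h. Migration distance or wound area measured manually against DMSO control; n = 3.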

[7] = Toxicity in C57BL/6 mouse allografted with mouse B16-F10 cells assessed as morphological abnormalities in kidney at 10 mg/kg, ip administered for 14 days by H and E staining based analysis; assay type: organism-based; conditions: in vivo, 336 h, time 14 day
Summary of the method: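 C57BL/6 mice with subcutaneous B16-F10 allografts, n = 8 per group, given i.p. injections once daily for 14 days. Single agents at 10 mg/kg; combination at 5 + 5 mg/kg. Vehicle: ethanol/polyoxyethylene castor oil/saline 1.25:1.25:7.5. Liver and kidney fixed in 4% paraformaldehyde, paraffin-embedded, H&E stained and examined by microscopy.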

[8] = biological target: Histone deacetylase 1 (Homo sapiens, UniProt Q13547); test: Inhibition of full length recombinant human HDAC1 (1 to 482 residues) expressed in Baculovirus system using Ac-Leu-Gly-Lys (Ac)-AMC as substrate pretreated for 5 mins followed by substrate addition and measured after 30 mins
Histone deacetylase 1, sequence (Q13547 whole entry, the tested form may be a part): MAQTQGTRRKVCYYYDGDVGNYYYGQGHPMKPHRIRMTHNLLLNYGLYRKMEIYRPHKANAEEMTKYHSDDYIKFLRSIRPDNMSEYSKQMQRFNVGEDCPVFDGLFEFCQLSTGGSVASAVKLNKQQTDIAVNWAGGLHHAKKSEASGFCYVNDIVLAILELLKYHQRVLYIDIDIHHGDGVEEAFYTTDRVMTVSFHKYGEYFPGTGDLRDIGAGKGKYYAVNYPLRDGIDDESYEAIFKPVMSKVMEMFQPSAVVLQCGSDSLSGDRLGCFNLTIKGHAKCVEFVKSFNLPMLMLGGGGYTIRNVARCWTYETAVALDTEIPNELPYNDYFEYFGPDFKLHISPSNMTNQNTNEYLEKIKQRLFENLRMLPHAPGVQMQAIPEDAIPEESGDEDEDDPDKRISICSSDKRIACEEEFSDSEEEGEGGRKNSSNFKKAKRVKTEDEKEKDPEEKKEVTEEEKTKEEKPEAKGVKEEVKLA

IC50 [1]: 140 nM
IC50 [8]: 9.04 µM
SMILES: COc1cc(C(=O)c2csc(-c3ccc(NC(=O)CCCC(=O)Nc4ccccc4N)cc3)n2)cc(OC)c1OC
Activity [2]: Non-Toxic
Activity [3]: Dde
Activity [4]: 83.26%
Activity [5]: 1.29%
Activity [6]: 17.63%
Activity [7]: Non-Toxic
